Laboratory results taken from paper PMC2190483 (The Journal of Experimental Medicine, 1976).

What was measured:
human eosinophils [1] = test: Eosinophil chemotaxis in modified Boyden chambers; type: cell-based; details: for magnitude of the maximum eosinophil response (rank among tetrapeptides): Discussion, Fig. 1; for chemotactic activity (qualitative): eosinophils
How it was run: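 Blood from donors with 26–89% eosinophilia was citrate/dextran-sedimented 30 min at 37°C and centrifuged 100 g for 10 min. Leukocytes were washed three times into HBSS-0.4% ovalbumin-Tris pH 7.4. Stimuli in the lower compartment were separated from cells by a 3-µm filter, incubated 2½–3 h at 37°C. Fixed, stained filters were read blind at background depth (2–8 cells/hpf), 10 hpf from duplicate chambers, as net cells/hpf.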

human eosinophils [2] = test: Chemotactic deactivation of eosinophils, assessed by response to Val-Gly-Ser-Glu; type: cell-based; details: for deactivation (qualitative): 10-r' M tetrapeptide, response to valyl-tetrapeptide, Fig. 3
How it was run: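 Leukocytes from hypereosinophilic donors were dextran-sedimented, washed and resuspended in HBSS with 0.4% ovalbumin and Tris-HCl pH 7.4. Eosinophils were preincubated 2–40 min at 37°C with graded valyl- or alanyl-tetrapeptide, then washed three times. They were then challenged in a Boyden chamber (3-µm filter) with 10^-7 M valyl-tetrapeptide. Residual response is given as % of buffer-treated cells, mean ±1 SD of three experiments.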

human eosinophils [3] = test: Suppression of the eosinophil chemotactic response to C5a by tripeptides; type: cell-based; details: for inhibition of response to C5a: pretreatment with 10^-7 M tripeptide followed by washing; for inhibition of the C5a-stimulated response: 10^-7 M tripeptide added with the stimulus
How it was run: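 NH2-terminal tripeptide was added to the stimulus compartment with C5a in two experiments. In three experiments, eosinophils were pretreated with COOH-terminal tripeptide and washed. The C5a stimulus was a tryptic digest of purified human plasma C5, heat-treated 20 min at 61°C.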

neutrophils = test: Neutrophil chemotaxis to valyl-tetrapeptide and its inhibition by tripeptides; type: cell-based, human; details: for irreversible inhibition of the neutrophil response: response to 10^-7 M valyl-tetrapeptide; for inhibition of the response of neutrophils: tripeptide added to the stimulus, equimolar to valyl-tetrapeptide; for chemotactic response of neutrophils: valyl-tetrapeptide stimulus, neutrophils purified to 98%
How it was run: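 Neutrophils from normal donors were isolated on Ficoll-Hypaque to 98% purity, washed and resuspended in HBSS-ovalbumin. They were tested in modified Boyden chambers with a 3-µm filter against 10^-7 M valyl-tetrapeptide, with or without NH2- or COOH-terminal tripeptide, for 2½–3 h at 37°C. Migrated cells were counted blind in 10 hpf from duplicate chambers as net neutrophils/hpf.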

human eosinophils [4] = test: Modulation; type: cell-based; details: for irreversible inhibition of the eosinophil response to 10-7 M valyl-tetrapeptide: neutrophil comparison; for inhibition of response to 10-7 M valyl-tetrapeptide: pretreatment with 10^-7 M tripeptide followed by washing; for inhibition of the valyl-tetrapeptide effect: 10^-7 M tripeptide added with the stimulus
How it was run: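 Tripeptides or amides were added to the stimulus compartment with 10^-7 M valyl-tetrapeptide or to the cell compartment. Alternatively, eosinophils were preincubated with them 20 min at 37°C and washed three times. Migration in a modified Boyden chamber (3-µm filter, 2½–3 h, 37°C) was counted as net eosinophils/hpf. It is expressed as % of the response of buffer-treated cells.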

human eosinophils [5] = test: Cross-deactivation of eosinophils, assessed by response to C5a; type: cell-based; details: 10-12 M tetrapeptide pretreatment; Fig. 4
How it was run: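 Eosinophils in HBSS-ovalbumin were pretreated 2–40 min at 37°C with graded valyl- or alanyl-tetrapeptide and washed three times. They were then challenged in a Boyden chamber with C5a at the level derived from 2.5 µg equivalent of C5/ml. C5a came from tryptic digestion of human plasma C5, heated 20 min at 61°C and centrifuged. Results are % of buffer-treated control, mean ±1 SD, three experiments.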

human eosinophils [6] = type: cell-based
How it was run: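 Eosinophils were pretreated 20 min at 37°C with deactivating valyl-tetrapeptide or COOH-terminal tripeptide, with Val-Gly-Ser present at graded concentrations. They were then washed three times. Residual chemotactic response to 10^-7 M valyl-tetrapeptide was measured in Boyden chambers. It is expressed as mean % of buffer-exposed control response, from two experiments with different donors.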

For Leu- Ser-Glu [Leu-Ser-Glu], the “maximum activity as fraction of maximum chemotactic activity of tetrapeptides” value (human eosinophils [1]; versus maximum obtained with 10^-7 M tetrapeptides, Fig. 2) was “approximately two-thirds”.

In the case of Phe-Gly-Ser-Glu, the “magnitude of the maximum eosinophil response (rank among tetrapeptides)” value (human eosinophils [1]) is reported as “greatest maximum response”, the “deactivating activity (qualitative)” value (human eosinophils [2]; at 10^-6 M) is reported as “comparable to 10-~ M alanyl-tetrapeptide” and the “deactivating activity (qualitative)” value (human eosinophils [2]; at 10^-7 M) is reported as “minimally evident”.

In the case of Gly-Ser-Glu, the “inhibition of response to C5a” value (human eosinophils [3]; experiment 1 of three) is reported as 71%, the “inhibition of response to C5a” value (human eosinophils [3]; experiment 2 of three) is reported as 53% and the “inhibition of response to C5a” value (human eosinophils [3]; experiment 3 of three) is reported as 37%. The “chemotactic activity (qualitative)” value (human eosinophils [1]) was “only marginally chemotactic”, the “irreversible inhibition of the neutrophil response” value (neutrophils; experiment 1) was 33% and the “irreversible inhibition of the neutrophil response” value (neutrophils; experiment 2) was 28%. For the same molecule, the “effect when mixed with stimulus” value (human eosinophils [4]; 10^-7 M mixed with an equimolar quantity of valyl-tetrapeptide stimulus) was “ineffective”, the “irreversible inhibition of the eosinophil response to 10-7 M valyl-tetrapeptide” value (human eosinophils [4]; experiment 1) was 61% and the “irreversible inhibition of the eosinophil response to 10-7 M valyl-tetrapeptide” value (human eosinophils [4]; experiment 2) was 74%. For the same molecule, the “inhibition of response to 10-7 M valyl-tetrapeptide” value (human eosinophils [4]; experiment 2 of three) was 62% and the “inhibition of response to 10-7 M valyl-tetrapeptide” value (human eosinophils [4]; experiment 3 of three) was 48%.

Ala-Gly-Ser-Glu was tested, and the “effect on eosinophil responsiveness to C5a” value (human eosinophils [5]) was “did not decrease” and the “deactivation (qualitative)” value (human eosinophils [2]) was “substantial deactivation”.

For Val-Gly-Ser, the “inhibition of the C5a-stimulated response” value (human eosinophils [3]; experiment 1 of two) was 18%, the “inhibition of the C5a-stimulated response” value (human eosinophils [3]; experiment 2 of two) was 29% and the “chemotactic activity (qualitative)” value (human eosinophils [1]) was “only marginally chemotactic”. The “protection against the COOH-terminal tripeptide” value (human eosinophils [6]; at an equimolar concentration or at a 10-fold excess) was “no protection”, the “protection from deactivation by valyl-tetrapeptide” value (human eosinophils [6]; equimolar concentration of tripeptide and deactivating valyl-tetrapeptide) was 40-50% and the “protection from deactivation by valyl-tetrapeptide (qualitative)” value (human eosinophils [6]; tripeptide at 10^-7 M with 10^-8 M valyl-tetrapeptide) was “completely protective”. For the same molecule, the “reduction of the neutrophil response to 10-7 M valyl-tetrapeptide” value (neutrophils; equimolar concentrations, Discussion) was “Approximately 50%”, the “inhibition of the response of neutrophils” value (neutrophils; experiment 1) was 49% and the “inhibition of the response of neutrophils” value (neutrophils; experiment 2) was 54%. For the same molecule, the “inhibition of the valyl-tetrapeptide effect” value (human eosinophils [4]; experiment 1 of two) was 47%, the “inhibition of the valyl-tetrapeptide effect” value (human eosinophils [4]; experiment 2 of two) was 61% and the “inhibition of the eosinophil response” value (human eosinophils [4]; on the stimulus side with 10^-7 M valyl-tetrapeptide, equimolar concentrations, Discussion, Fig. 5) was 50-60%. The “inhibition of the eosinophil response” value (human eosinophils [4]; tripeptide added to the 10^-7 M tetrapeptide stimulus at approximately an equimolar concentration, Fig. 5, Results) was 50%.

Leu-Gly-Ser-Glu was tested, and the “magnitude of the maximum eosinophil response (rank among tetrapeptides)” value (human eosinophils [1]) was “the least”.

Val-Gly-Ser-Glu was tested, and the “effect on eosinophil responsiveness to C5a” value (human eosinophils [5]) was “did not decrease”, the control chemotactic response (human eosinophils [1]; 10^-7 M stimulus, Table I, donor 2 (37% eosinophilia)) was 12.3 net eosinophils per hpf and the control chemotactic response (human eosinophils [1]; 10^-7 M stimulus, Table II, experiment 2, buffer-exposed cells) was 11.7 net eos/hpf. The “chemotactic response of eosinophils” value (human eosinophils [1]; valyl-tetrapeptide stimulus, neutrophil comparison, experiment 2) was 15.3 eosinophils (eos)/hpf, the “chemotactic response of neutrophils” value (neutrophils; experiment 1) was 16.9 neutrophils/hpf and the “chemotactic response of neutrophils” value (neutrophils; experiment 2) was 21.4 neutrophils/hpf. For the same molecule, the “deactivation (qualitative)” value (human eosinophils [2]) was “substantial deactivation”.

B1: C5a: prepared by tryptic digestion of purified C5 prepared from human plasma (protein, UniProt P01031 678-751, looked up)
C5a anaphylatoxin: TLQKKIEEIAAKYKHSVVKKCCYDGACVNNDETCEQRAARISLGPRCIKAFTECCVVASQLRANISHKDMQLGR
modifications: C5a anaphylatoxin
B1 was tested, and the control chemotactic response (human eosinophils [1]; C5a derived from 2.5 µg equivalent of C5/ml, Fig. 4, donor 2 (43% eosinophilia)) was 16.5 net eos/hpf and the control chemotactic response (human eosinophils [1]; C5a derived from 2.5 µg equivalent of C5/ml, Fig. 4, donor 3 (59% eosinophilia)) was 18.8 net eos/hpf.
